Test results from ChEMBL document CHEMBL4385599, “Neutral sphingomyelinase 2 inhibitors based on the 4-(1H-imidazol-2-yl)-2,6-dialkoxyphenol scaffold” (Eur J Med Chem, 2019).

Tests used:
[1] = Ratio of drug level of test compound to drug level of DPTIP in CD-1 mouse plasma at 10 mg/kg, po measured after 2 hrs by UPLC and LC-MS/MS analysis; type: ADME, organism-based; settings: in vivo
In short: (§1)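 Male CD-1 mice (25–30 g), single oral gavage 10 mg/kg in 5% DMSO, 5% polysorbate 80, 90% saline; 3 mice per time point, sacrificed at 0.5 and 2 h. Cardiac blood into heparin, plasma by centrifugation; brains flash frozen. Acetonitrile extraction with losartan internal standard; quantified by UPLC–LC-MS/MS against calibration curves in naïve plasma/brain matrix.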

[2] = Metabolic stability in mouse liver microsomes assessed as parent compound remaining at 5 uM in presence of NADPH regenerating system measured after 1 hr by LC/MS/MS method; type: ADME, Microsome
[3] = Ratio of drug level of test compound to drug level of DPTIP in CD-1 mouse plasma at 10 mg/kg, po measured after 0.5 hrs by UPLC and LC-MS/MS analysis; type: ADME, organism-based; settings: in vivo; in short: as §1
[4] = Metabolic stability in human liver microsomes assessed as parent compound remaining in presence of UDPGA at 5 uM measured after 1 hr by LC/MS/MS method; type: ADME, Microsome
In short: (§2)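 Glucuronidation: compound in 50 mM Tris-HCl pH 7.5 with microsomes 0.5 mg/mL, 8 mM MgCl2, 25 μg/mL alamethicin, preincubated at 37 °C; started with UDPGA 2 mM final, triplicate; 60 min; quenched with cold acetonitrile plus internal standard; parent remaining by LC/MS/MS; cofactor-free controls.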

[5] = Drug metabolism in CD-1 mouse assessed as (2S,3S,4S,5R,6S)-6-(4-(4,5-diisopropyl-1H-imidazol-2-yl)-2,6-dimethoxyphenoxy)-3,4,5-trihydroxytetrahydro-2H-pyran-2-carboxylic acid at 10 mg/kg, po measured after 2 hrs by UPLC and LC-MS/MS analysis; type: ADME, organism-based; settings: in vivo
[6] = Ratio of drug level in brain to plasma in CD-1 mouse at 10 mg/kg, po measured after 2 hrs by UPLC and LC-MS/MS analysis; type: ADME, organism-based; in short: as §1
[7] = Metabolic stability in human liver microsomes assessed as parent compound remaining at 5 uM in presence of NADPH regenerating system measured after 1 hr by LC/MS/MS method; type: ADME, Microsome
[8] = Metabolic stability in mouse liver microsomes assessed as parent compound remaining in presence of UDPGA at 5 uM measured after 1 hr by LC/MS/MS method; type: ADME, Microsome; in short: as §2
[9] = Selectivity index, ratio of IC50 for horseradish peroxidase to IC50 for Inhibition of human recombinant nSMase expressed in HEK293 cells; type: cell-based
[10] = organism: Homo sapiens; assay: Selectivity index, ratio of IC50 for alkaline phosphatase (unknown origin) to IC50 for Inhibition of human recombinant nSMase expressed in HEK293 cells; type: cell-based
[11] = Ratio of drug level of test compound to drug level of DPTIP in CD-1 mouse brain at 10 mg/kg, po measured after 2 hrs by UPLC and LC-MS/MS analysis; type: ADME, organism-based; settings: in vivo; in short: as §1
[12] = biological target: T1, Sphingomyelin phosphodiesterase 3 (Homo sapiens, UniProt Q9NY59); assay: Inhibition of human recombinant nSMase expressed in HEK293 cells using sphingomyelin as substrate by alkaline phosphatase, choline oxidase and horseradish peroxidase dependent H2O2 detection based fluorescence coupled assay
T1 sequence (Q9NY59 whole entry): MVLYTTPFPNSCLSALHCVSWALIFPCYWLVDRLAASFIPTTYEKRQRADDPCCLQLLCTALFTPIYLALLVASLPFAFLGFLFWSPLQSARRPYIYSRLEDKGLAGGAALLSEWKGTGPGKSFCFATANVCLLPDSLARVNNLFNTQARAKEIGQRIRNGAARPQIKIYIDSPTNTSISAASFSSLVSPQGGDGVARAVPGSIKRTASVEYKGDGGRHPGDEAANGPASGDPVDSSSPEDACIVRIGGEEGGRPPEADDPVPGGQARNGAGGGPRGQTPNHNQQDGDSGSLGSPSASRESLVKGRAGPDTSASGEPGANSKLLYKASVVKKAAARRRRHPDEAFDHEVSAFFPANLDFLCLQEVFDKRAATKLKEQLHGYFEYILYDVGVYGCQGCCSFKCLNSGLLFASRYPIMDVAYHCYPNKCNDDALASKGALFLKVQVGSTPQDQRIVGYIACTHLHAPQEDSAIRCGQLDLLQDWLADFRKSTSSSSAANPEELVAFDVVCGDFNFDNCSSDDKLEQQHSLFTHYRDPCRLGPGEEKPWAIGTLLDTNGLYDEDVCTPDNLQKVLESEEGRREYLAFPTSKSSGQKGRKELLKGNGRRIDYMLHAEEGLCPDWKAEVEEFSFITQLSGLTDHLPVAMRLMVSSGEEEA
In short: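 Fluorescence-based coupled assay with human recombinant nSMase2, alkaline phosphatase and choline oxidase; IC50 values are mean ± SD of at least three experiments.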

[13] = organism: Homo sapiens; assay: Selectivity index, ratio of IC50 for choline oxidase (unknown origin) to IC50 for Inhibition of human recombinant nSMase expressed in HEK293 cells; type: cell-based

Ratio [1]: 6
Stability [2]: 82%
Ratio [3]: 3
Stability [4]: 32%
Drug metabolism [5]: Metabolite_Detected
BPR [6]: 9%
Stability [7]: > 95%
Stability [8]: 14%
Ratio [11]: 3
IC50 [12]: 90 nM
Structure (SMILES): COc1cc(-c2nc(C(C)C)c(C(C)C)[nH]2)cc(OC)c1O
Ratio IC50 [9]: > 5
Ratio IC50 [10]: > 5
Ratio IC50 [13]: > 5
